Measured values: ChEMBL document CHEMBL4251600, “Bioactive products from singlet oxygen photooxygenation of cannabinoids” (Eur J Med Chem, 2018)
pIC50, pKi: −log10 of the molar value. Values after ≈ are worked out from the molar mass of the structure shown. Active and inactive are the calls of the source. No cut-off for these calls is given here.

How the values were obtained:
Cannabinoid receptor 1 [1] = biological target: T1, Cannabinoid receptor 1 (Homo sapiens, UniProt P21554); assay: Displacement of [3H]CP-55,940 from recombinant human full length CB1 receptor expressed in HEK293 cell membranes after 90 mins by topcount method
Cannabinoid receptor 2 [2] = biological target: T2, Cannabinoid receptor 2 (Homo sapiens, UniProt P34972); assay: Displacement of [3H]CP-55,940 from recombinant human full length CB2 receptor expressed in HEK293 cell membranes after 90 mins by topcount method
Cannabinoid receptor 1 [3] = biological target: T1, Cannabinoid receptor 1; assay: Agonist activity at recombinant human full length CB1 receptor expressed in HEK293 cell membranes after 2 hrs by [35S]GTP-gammaS binding assay; type: functional
Method in brief: (§1)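 Membranes (20 µg/well) from HEK293 cells stably transfected with human CB1 or CB2 cDNA were incubated with test compound and 0.5 nM [35S]-GTP-γS. Buffer: 50 mM Tris-HCl, 0.2 mM EGTA, 9 mM MgCl2, 150 mM NaCl, 50 µM GDP, 1.4 mg/ml BSA. Incubation ran 2 h at 30°C and was stopped by vacuum filtration through GF/B filters with cold Tris-HCl. Nonspecific binding was taken with 40 µM GTP-γS.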

Cannabinoid receptor 1 [4] = biological target: T1, Cannabinoid receptor 1; assay: Agonist activity at recombinant human full length CB1 receptor expressed in HEK293 cell membranes at 100 uM after 2 hrs by [35S]GTP-gammaS binding assay relative to CP-55,940; type: functional
Cannabinoid receptor 2 [5] = biological target: T2, Cannabinoid receptor 2; assay: Agonist activity at recombinant human full length CB2 receptor expressed in HEK293 cell membranes at 100 uM after 2 hrs by [35S]GTP-gammaS binding assay relative to CP-55,940; type: functional
Cannabinoid receptor 2 [6] = biological target: T2, Cannabinoid receptor 2; assay: Agonist activity at recombinant human full length CB2 receptor expressed in HEK293 cell membranes after 2 hrs by [35S]GTP-gammaS binding assay; type: functional; method in brief: as §1
Nakaseomyces glabratus = assay: Antifungal activity against Candida glabrata by modified CLSI based method; type: functional, organism-based
Pichia kudriavzevii = assay: Antifungal activity against Candida krusei by modified CLSI based method; type: functional, organism-based
Leishmania donovani = assay: Antileishmanial activity against Leishmania donovani promastigotes incubated for 48 hrs by alamar blue assay; type: functional, organism-based; conditions: Leishmania donovani, 48 h; for IC50: read-out: IC50; for IC90: read-out: IC90
Cryptococcus neoformans = assay: Antifungal activity against Cryptococcus neoformans by alamar blue assay; type: functional, organism-based; conditions: for IC50: read-out: IC50
Staphylococcus aureus [7] = assay: Antimicrobial activity against Staphylococcus aureus by modified CLSI based method; type: functional, organism-based
Staphylococcus aureus [8] = assay: Antimicrobial activity against methicillin-resistant Staphylococcus aureus by modified CLSI based method; type: functional, organism-based
Plasmodium falciparum [9] = assay: Antiplasmodial activity against chloroquine-resistant Plasmodium falciparum W2 infected in red blood cells incubated for 72 hrs by parasite LDH release based colorimetric assay; type: functional, organism-based; conditions: W2, 72 h
Plasmodium falciparum [10] = assay: Antiplasmodial activity against chloroquine-sensitive Plasmodium falciparum D6 infected in red blood cells incubated for 72 hrs by parasite LDH release based colorimetric assay; type: functional, organism-based; conditions: D6, 72 h
[11] = Staphylococcus aureus, read-out: IC50

T1 sequence (P21554 whole entry): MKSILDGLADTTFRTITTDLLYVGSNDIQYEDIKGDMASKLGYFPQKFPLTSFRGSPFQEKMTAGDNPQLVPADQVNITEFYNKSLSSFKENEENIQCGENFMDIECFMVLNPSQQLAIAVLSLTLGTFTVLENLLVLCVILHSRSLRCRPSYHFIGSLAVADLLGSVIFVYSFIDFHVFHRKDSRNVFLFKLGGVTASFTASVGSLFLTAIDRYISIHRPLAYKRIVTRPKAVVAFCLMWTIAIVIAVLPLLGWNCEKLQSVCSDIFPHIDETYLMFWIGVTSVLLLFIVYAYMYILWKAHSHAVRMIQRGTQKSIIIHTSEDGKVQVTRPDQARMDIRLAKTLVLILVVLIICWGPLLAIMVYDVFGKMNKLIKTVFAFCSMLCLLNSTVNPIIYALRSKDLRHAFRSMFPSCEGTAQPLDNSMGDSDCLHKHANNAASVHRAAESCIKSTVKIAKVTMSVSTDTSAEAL
T2 sequence (P34972 whole entry): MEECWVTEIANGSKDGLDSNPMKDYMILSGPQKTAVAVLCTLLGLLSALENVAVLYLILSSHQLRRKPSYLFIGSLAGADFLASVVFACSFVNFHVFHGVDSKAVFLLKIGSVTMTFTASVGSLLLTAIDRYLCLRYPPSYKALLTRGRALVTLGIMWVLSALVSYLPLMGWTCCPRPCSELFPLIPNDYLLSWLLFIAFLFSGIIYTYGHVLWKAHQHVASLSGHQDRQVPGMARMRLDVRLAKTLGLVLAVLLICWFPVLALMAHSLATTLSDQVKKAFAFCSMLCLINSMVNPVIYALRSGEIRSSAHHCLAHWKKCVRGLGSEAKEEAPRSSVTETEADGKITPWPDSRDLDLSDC

CCCCCc1cc(OC(C)=O)c2c(c1)OC(C)(C)C1=C2C2OC2(C)CC1 (stereo not drawn) was tested, and the pIC50 (Cannabinoid receptor 1 [1]) was 6.24, the pKi (Cannabinoid receptor 1 [1]) was 6.54 and the pIC50 (Cannabinoid receptor 2 [2]) was 6.03. For the same compound, the pKi (Cannabinoid receptor 2 [2]) was 6.33.
For CCCCCc1cc2c(c(OS(=O)(=O)c3ccc(C)cc3)c1)[C@@H]1CC(C)(OO)C=C[C@H]1C(C)(C)O2 (stereo partly drawn), the pIC50 (Cannabinoid receptor 1 [1]) was 6.56, the pKi (Cannabinoid receptor 1 [1]) was 6.86 and the pIC50 (Cannabinoid receptor 1 [3]) was 7.01. For the same compound, the pKi (Cannabinoid receptor 1 [3]) was 7.32, the Emax (Cannabinoid receptor 1 [4]) was 20% and the Emax (Cannabinoid receptor 2 [5]) was 90%. It also gave a pIC50 (Cannabinoid receptor 2 [2]) of 6.38, a pKi (Cannabinoid receptor 2 [2]) of 6.68 and a pIC50 (Cannabinoid receptor 2 [6]) of 5.76. The pKi (Cannabinoid receptor 2 [6]) was 6.06.
C=C1C[C@H]2C3=C(OC(C)(C)[C@@H]2CC1OO)C(=O)C(CCCCC)=CC3=O (stereo in doubt; 25) was tested, and the MIC (Nakaseomyces glabratus) was “inactive” and the MIC (Pichia kudriavzevii) was “inactive”.
For CCCCCc1cc(O)c2c(c1)OC(C)(C)[C@@H]1C=C[C@@](C)(O)C[C@@H]21, the pIC50 (Cannabinoid receptor 1 [1]) was 6.03, the pKi (Cannabinoid receptor 1 [1]) was 6.33 and the pIC50 (Cannabinoid receptor 1 [3]) was 6.41. For the same compound, the pKi (Cannabinoid receptor 1 [3]) was 6.71, the pIC50 (Cannabinoid receptor 2 [2]) was 7.72 and the pKi (Cannabinoid receptor 2 [2]) was 8.02. The pIC50 (Cannabinoid receptor 2 [6]) was 4.94 and the pKi (Cannabinoid receptor 2 [6]) was 5.24.
With CCCCCc1cc(O)c2c(c1)OC(C)(C)C1=C2C(O)C(C)(OC)CC1 (stereo not drawn) the pIC50 (Cannabinoid receptor 1 [1]) was 5.97, the pKi (Cannabinoid receptor 1 [1]) was 6.27 and the Emax (Cannabinoid receptor 1 [4]) was 20%. It also gave an Emax (Cannabinoid receptor 2 [5]) of 40%, a pIC50 (Cannabinoid receptor 2 [2]) of 6.22 and a pKi (Cannabinoid receptor 2 [2]) of 6.52. It also gave an IC50 (Leishmania donovani) of 35 µg/mL (≈ 97.1 µM) and an IC90 (Leishmania donovani) of over 40 µg/mL.
Work on CCCCCc1cc2c(c(OS(=O)(=O)c3ccc(C)cc3)c1)[C@@H]1[C@H](O)C(C)=CC[C@H]1C(C)(C)O2 yielded a pIC50 (Cannabinoid receptor 1 [1]) of 5.89, a pKi (Cannabinoid receptor 1 [1]) of 6.19 and a pIC50 (Cannabinoid receptor 2 [2]) of 5.95. It also gave a pKi (Cannabinoid receptor 2 [2]) of 6.26.
With CCCCCc1cc2c(c(OS(=O)(=O)c3ccc(C)cc3)c1)[C@H]1[C@@H](CC=C(C)[C@@H]1O)C(C)(C)O2 the MIC (Nakaseomyces glabratus) was “inactive”, the MIC (Pichia kudriavzevii) was “inactive” and the MIC (Cryptococcus neoformans) was “inactive”. For the same compound, the MIC (Staphylococcus aureus [7]) was “inactive” and the MIC (Staphylococcus aureus [8]) was “inactive”.
CCCCCc1cc(O)c2c(c1)OC(C)(C)C1=C2C(OCC)C(C)(O)CC1 (stereo not drawn) was tested, and the IC50 (Plasmodium falciparum [9]) was 3.7 µg/mL (≈ 9.88 µM), the IC50 (Nakaseomyces glabratus) was “Not Active” and the MIC (Nakaseomyces glabratus) was “inactive”. The IC50 (Pichia kudriavzevii) was “Not Active”, the MIC (Pichia kudriavzevii) was “inactive” and the MIC (Cryptococcus neoformans) was “inactive”. The IC50 (Cryptococcus neoformans; Cryptococcus neoformans) was 4.57 µg/mL (≈ 12.2 µM), the MIC (Staphylococcus aureus [7]) was “inactive” and the IC50 (Staphylococcus aureus [7]; [11]) was 4.86 µg/mL (≈ 13 µM). The MIC (Staphylococcus aureus [8]) was “inactive”, the IC50 (Staphylococcus aureus [8]; [11]) was 17.1 µg/mL (≈ 45.6 µM) and the IC50 (Plasmodium falciparum [10]) was 3.6 µg/mL (≈ 9.61 µM). It also gave an IC50 (Leishmania donovani) of 3 µg/mL (≈ 8.01 µM) and an IC90 (Leishmania donovani) of 6 µg/mL (≈ 16 µM).
C[C@@H]1[C@H](O)[C@@H](C)/C=C/C=C/C=C/C=C/C=C/C=C/C=C/[C@H](O[C@@H]2O[C@H](C)[C@@H](O)[C@H](N)[C@@H]2O)C[C@@H]2O[C@](O)(C[C@@H](O)C[C@@H](O)[C@H](O)CC[C@@H](O)C[C@@H](O)CC(=O)O[C@H]1C)C[C@H](O)[C@H]2C(=O)O [AMPHOTERICIN B] showed an IC50 (Cryptococcus neoformans; Cryptococcus neoformans) of 1.36 µg/mL (≈ 1.47 µM), an MIC (Cryptococcus neoformans; Cryptococcus neoformans, read-out: MIC) of 2.5 µg/mL (≈ 2.71 µM) and an IC50 (Leishmania donovani) of 0.16 µg/mL (≈ 0.173 µM). For the same compound, the IC90 (Leishmania donovani) was 0.33 µg/mL (≈ 0.357 µM).
In the case of C=C1C[C@H]2C3=C(OC(C)(C)[C@@H]2CC1OO)C(=O)C(CCCCC)=CC3=O (stereo in doubt; 26), the MIC (Nakaseomyces glabratus) was “inactive”, the MIC (Pichia kudriavzevii) was “inactive” and the MIC (Staphylococcus aureus [8]) was “inactive”.
CCCCCc1cc(OC(C)=O)c2c(c1)OC(C)(C)C1=C2C(O)C(C)(O)CC1 (stereo not drawn) showed an IC50 (Plasmodium falciparum [9]) of 3.2 µg/mL (≈ 8.24 µM) and an IC50 (Plasmodium falciparum [10]) of 4.5 µg/mL (≈ 11.6 µM).
In the case of C=C1C[C@H]2c3c(cc(CCCCC)cc3OS(=O)(=O)c3ccc(C)cc3)OC(C)(C)[C@@H]2CC1OO (stereo partly drawn), the pIC50 (Cannabinoid receptor 1 [1]) was 5.24, the pKi (Cannabinoid receptor 1 [1]) was 5.55 and the pIC50 (Cannabinoid receptor 2 [2]) was 5.69. For the same compound, the pKi (Cannabinoid receptor 2 [2]) was 5.99.
